Data: paper PMC3549632 (Biochemistry, 2012)
Where two headings read alike, the source gives them in different places.

Legend:
SULT1A1 [1] = target: T1, SULT1A1 (Homo sapiens, UniProt P50225); assay type: binding
Method in brief: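 Purified tag-cleaved human SULT1A1 in 5.0 mM MgCl2, 25 mM potassium phosphate pH 7.4, 0 or 125 μM PAP, 25 ± 2 °C. Ligand titrated from ethanol:water (1:1), final ethanol <0.5%. Intrinsic fluorescence quenching read at λex 290 nm. Triplicate titrations averaged, ΔI/ΔImax vs total ligand least-squares fit with a quadratic single-site-per-monomer model, giving apparent […].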

SULT1A1 [2] = target: T1, SULT1A1; assay: Presteady state; assay type: binding; details: for koff: pH 7.4, 25 °C
SULT1A1 [3] = target: T1, SULT1A1; assay: SULT1A1 intrinsic hydrolysis of PAPS; assay type: biochemical; details: saturating 35S-PAPS (7.0 μM), MgCl2 5.0 mM, KPO4 25 mM, pH 7.4, 25 °C
[4] = pH 7.4, enzyme species PAPS·E (saturating PAPS)

T1 sequence (P50225 whole entry): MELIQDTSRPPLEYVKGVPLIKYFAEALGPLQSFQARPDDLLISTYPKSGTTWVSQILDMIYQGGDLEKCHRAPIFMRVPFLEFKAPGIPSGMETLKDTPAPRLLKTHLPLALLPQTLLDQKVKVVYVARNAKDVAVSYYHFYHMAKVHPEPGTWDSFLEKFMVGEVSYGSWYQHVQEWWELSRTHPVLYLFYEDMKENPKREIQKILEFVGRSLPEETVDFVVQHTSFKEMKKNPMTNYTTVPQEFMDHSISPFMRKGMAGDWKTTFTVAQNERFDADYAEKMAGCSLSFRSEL

| Structure (SMILES) | Kd (SULT1A1 [1]) | Kd (SULT1A1 [2]) | koff (SULT1A1 [2]; pH 7.4, enzyme species E) | koff (SULT1A1 [2]; [4]) | effect of PAPS on binding on- and off-rate constants (SULT1A1 [2]; saturating PAPS) | kcat (app) for SULT1A1 hydrolysis of PAPS (SULT1A1 [3]) | Kd (SULT1A1 [1]; Kd, enzyme species E (zero PAP, open form), pH 7.4, 25 °C) | Kd (SULT1A1 [1]; Kd, enzyme species PAP·E (saturating PAP, 125 μM; closed form), pH 7.4, 25 °C) | fold decrease in apparent on-rate constant at saturating PAPS (SULT1A1 [2]; E vs PAPS·E) | Kd (SULT1A1 [2]; Kd (koff/kon), enzyme species E, calculated from rate constants) | effect of PAPS on off-rate constant (SULT1A1 [2]; saturating PAPS) |
| --- | --- | --- | --- | --- | --- | --- | --- | --- | --- | --- | --- |
| C[C@]12CC[C@@H]3c4ccc(O)cc4CC[C@H]3[C@@H]1CC[C@@H]2O [E2, estradiol] | 1.7 µM | 1.3 µM | 1.6 s⁻¹ | 1.9 s⁻¹ | not significantly affected | – | – | – | – | – | – |
| Nc1ncnc2c1ncn2[C@@H]1O[C@H](COP(=O)(O)OS(=O)(=O)O)[C@@H](OP(=O)(O)O)[C@H]1O [PAPS, 3′-phosphoadenosine 5′-phosphosulfate] | – | – | – | – | – | 0.000767 s⁻¹ | – | – | – | – | – |
| C[C@]12CC[C@@H]3c4ccc(O)cc4C[C@@H](CCCCCCCCC[S+]([O-])CCCC(F)(F)C(F)(F)F)[C@H]3[C@@H]1CC[C@@H]2O (stereo partly drawn) [fulvestrant, (7R,8R,9S,13S,14S,17S)-13-methyl-7-[9-(4,4,5,5,5-pentafluoropentyl-sulfinyl)nonyl]-6,7,8,9,11,12,14,15,16,17,-decahydrocyclopenta[α]phenanthrene-3,17-diol] | – | – | 1.8 s⁻¹ | 1.7 s⁻¹ | – | – | 0.28 µM | 6.9 ± 0.9 µM | 26 fold | 0.27 µM | not affected |
